Laboratory results reported in ChEMBL document CHEMBL3751708, “Structure guided design of potential inhibitors of human calcium-calmodulin dependent protein kinase IV containing pyrimidine scaffold” (Bioorg Med Chem Lett, 2016).
pIC50: −log10 of the molar value.

Tests used:
[1] = tested on: HEK293; test: Cytotoxicity against human HEK293 cells after 48 hrs by MTT assay; type: cell-based; details: HEK293, 48 h
[2] = target: T1, Calcium/calmodulin-dependent protein kinase type IV (Homo sapiens) (UniProt Q16566); test: Binding affinity to human CAMK4 at pH 7.4 by fluorescence emission spectra analysis
T1 sequence (whole entry): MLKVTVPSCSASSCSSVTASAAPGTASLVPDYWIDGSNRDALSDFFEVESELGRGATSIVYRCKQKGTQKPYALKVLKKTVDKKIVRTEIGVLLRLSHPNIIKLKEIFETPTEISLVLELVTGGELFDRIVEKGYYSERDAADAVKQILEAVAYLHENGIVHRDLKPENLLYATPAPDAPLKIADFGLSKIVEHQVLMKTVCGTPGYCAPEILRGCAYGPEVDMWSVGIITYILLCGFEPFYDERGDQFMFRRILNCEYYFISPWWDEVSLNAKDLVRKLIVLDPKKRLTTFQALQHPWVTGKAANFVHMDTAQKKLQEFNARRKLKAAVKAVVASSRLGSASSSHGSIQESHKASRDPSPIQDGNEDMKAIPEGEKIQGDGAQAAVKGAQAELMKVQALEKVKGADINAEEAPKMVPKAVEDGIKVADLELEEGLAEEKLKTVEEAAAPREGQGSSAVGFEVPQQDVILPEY
Outline: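 Recombinant CAMKIV kinase domain at 4 μM in 50 mM phosphate pH 7.4 with 150 mM NaCl, 25 °C. Titrated from a 1.0 mM ligand stock up to 132 μM final. Ligands were diluted from DMSO stock and dialyzed in buffer beforehand. Excitation at 280 nm, tryptophan emission read over 300-400 nm. Ka and n taken from a modified Stern–Volmer plot; three measurements.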

[3] = Cytotoxicity against human HuH7 cells after 48 hrs by MTT assay; type: functional, cell-based; details: Huh-7, 48 h
Outline: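 Exponentially growing HuH7 hepatoma cells at 7000 per well, triplicates, dosed the next day with inhibitors at 5-150 μM for 48 h; curcumin served as positive control. MTT was then added in fresh DMEM for 4-5 h at 37 °C, and formazan was dissolved in DMSO and read at 570 nm. IC50 was derived from percent viability; three independent experiments, mean ± S.D.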

[4] = tested on: HEK293; test: Cytotoxicity against human HEK293 cells up to 25 uM after 48 hrs by MTT assay; type: cell-based; details: hek293, 48 h
Outline: (§1)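 HEK293 cells at 7000 per well, triplicates, treated the next day with inhibitors at 5-150 μM for 48 h. MTT was then added to fresh DMEM for 4-5 h at 37 °C. Formazan was dissolved in DMSO and read at 570 nm. Viability given as percent of untreated control.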

[5] = tested on: HEK293; test: Cytotoxicity against human HEK293 cells up to 50 uM after 48 hrs by MTT assay; type: cell-based; details: hek293, 48 h; outline: as §1

| SMILES | pIC50 [1] | Kapp [2] | pIC50 [3] | Activity [4] | Activity [5] |
| --- | --- | --- | --- | --- | --- |
| N#Cc1cccnc1N1CCN(c2cc(Oc3cccc4cccnc34)ncn2)CC1 | < 3.40 | 4.6 ×10⁵ /M | 3.98 | Non-toxic | – |
| Nc1cccc(Oc2cc(Oc3cccc4cccnc34)ncn2)c1 | 3.40 | 1.6 ×10⁵ /M | 3.94 | Non-toxic | – |
| COc1ccc(Nc2cc(N3CCNCC3)ncn2)cc1 | < 3.40 | 2.2 ×10⁸ /M | 4.34 | – | Non-toxic |
| COc1cc(/C=C/C(=O)CC(=O)/C=C/c2ccc(O)c(OC)c2)ccc1O [CURCUMIN] | < 3.40 | – | 4.32 | – | – |
